Test results taken from paper PMC6839502 (Journal of Alzheimer's Disease, 2019).
Where two headings read alike, the source gives them in different places.

Experiments:
[1] = type: in vivo, human; settings: for t1/2: arithmetic mean±SD
Procedure, shortened: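 Healthy adults (18–55 y) or older subjects (60–85 y) received oral QD doses for 14 days, fasted on Day 1. Plasma was sampled pre-dose and at 0.5, 1, 2, 4, 8, 12, and 24 h, plus 1.5 h (B8271001) or 6 h (B8271004). Day 14 sampling extended to 120 h. Urine was also collected. Samples were analysed by validated HPLC-MS/MS; plasma LLOQ 0.500 or 5.00 ng/mL, urine LLOQ 0.050 ng/mL. Parameters were derived by non-compartmental analysis.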

[2] = test system: BACE1 over BACE 2; settings: fluorescence polarization (FP) assay; cited from earlier work
[3] = test system: BACE1 over BACE 2; settings: radioligand binding assay; cited from earlier work
[4] = 125 mg QD, Day 14, healthy older subjects, geometric mean (% CV)
[5] = 275 mg QD, Day 1, healthy adults, geometric mean (% CV)
[6] = 275 mg QD, Day 7, healthy adults, geometric mean (% CV)
[7] = 275 mg QD, Day 14, healthy adults, geometric mean (% CV)
[8] = multiple doses, healthy adults (Part B)
[9] = single 3 mg fasted, healthy adults, geometric mean (% CV)
[10] = single 12 mg fasted, healthy adults, geometric mean (% CV)
[11] = single 40 mg fasted, healthy adults, geometric mean (% CV)
[12] = single 160 mg fasted, healthy adults, geometric mean (% CV)
[13] = single 200 mg fasted, healthy adults, geometric mean (% CV)
[14] = single 200 mg fed, healthy adults, geometric mean (% CV)
[15] = single 400 mg fasted, healthy adults, geometric mean (% CV)
[16] = single 540 mg fasted, healthy adults, geometric mean (% CV)

Question: What does the source list for `C[C@H]1C[C@H]2CSC(N)=N[C@@]2(c2nc(NC(=O)c3ccc(OC(F)F)cn3)cs2)CO1` [PF-06751979]?
Answer: Cmin [1, 4]: 429.9 (23) ng/mL; Vz/F [1, 4]: 496.1 (30) L; Tmax ([1]; 125 mg QD, Day 14, healthy older subjects, median (range)): 4.00 (2.00–4.03) h; AUCtau [1, 5]: 13260 (18) ng.hr/mL; Cmax [1, 5]: 983.0 (18) ng/mL; Tmax ([1]; 275 mg QD, Day 1, healthy adults, median (range)): 4.00 (2.00–4.00) h; AUCtau [1, 6]: 31210 (14) ng.h/mL; Cmax [1, 6]: 2000 (14) ng/mL; Tmax ([1]; 275 mg QD, Day 7, healthy adults, median (range)): 2.00 (2.00–4.00) h; t1/2 ([1]; 275 mg QD, Day 14, healthy adults): 37.79 ± 7.73 h; AUCtau [1, 7]: 29470 (12) ng.hr/mL; CL/F [1, 7]: 155.3 (13) mL/min; Cmax [1, 7]: 1869 (14) ng/mL; Cmin [1, 7]: 868.5 (15) ng/mL; Rac (observed accumulation ratio) [1, 7]: 2.27 (11); Vz/F [1, 7]: 498.3 (27) L; Tmax ([1]; 275 mg QD, Day 14, healthy adults, median (range)): 4.00 (2.00–4.00) h; Mean of dose recovered unchanged in the urine ([1]; across the dose range studied, multiple doses): 7–10%; Median Tmax ([1]; fasted state, single doses 3 mg to 540 mg and multiple doses up to 275 mg QD, healthy adults): 3 to 4 h; Mean t1/2 across doses ([1]; healthy adults): 29 to 39 h; Observed t1/2 ([1]; healthy older subjects): approximately 40 h; Plasma accumulation at Day 14 ([1]; healthy older subjects): 2.8 fold; Accumulation on Day 14 [1, 8]: 2.1- to 2.5 fold; Steady state achieved by [1, 8]: ≤ 7 days; t1/2 ([1]; single 3 mg fasted, healthy adults): 29.30 ± 0.60 h; AUCinf [1, 9]: 289.7 (8) ng.hr/mL; CL/F [1, 9]: 172.3 (8) mL/min; Cmax [1, 9]: 8.4 (14) ng/mL; Vz/F [1, 9]: 436.8 (6) L; Tmax ([1]; single 3 mg fasted, healthy adults, median (range)): 4.03 (4.00–8.00) h; t1/2 ([1]; single 12 mg fasted, healthy adults): 32.94 ± 4.92 h; AUCinf [1, 10]: 1142 (25) ng.hr/mL; CL/F [1, 10]: 175.0 (25) mL/min; Cmax [1, 10]: 27.4 (36) ng/mL; Vz/F [1, 10]: 494.8 (20) L; Tmax ([1]; single 12 mg fasted, healthy adults, median (range)): 4.11 (2.0–12.00) h; t1/2 ([1]; single 40 mg fasted, healthy adults): 32.12 ± 3.64 h; AUCinf [1, 11]: 3121 (25) ng.hr/mL; CL/F [1, 11]: 213.4 (25) mL/min; Cmax [1, 11]: 78.7 (30) ng/mL; Vz/F [1, 11]: 591.4 (26) L; Tmax ([1]; single 40 mg fasted, healthy adults, median (range)): 4.08 (2.00–8.05) h; t1/2 ([1]; single 160 mg fasted, healthy adults): 39.33 ± 8.20 h; AUCinf [1, 12]: 17050 (18) ng.hr/mL; CL/F [1, 12]: 156.3 (18) mL/min; Cmax [1, 12]: 530.8 (41) ng/mL; Vz/F [1, 12]: 523.2 (25) L; Tmax ([1]; single 160 mg fasted, healthy adults, median (range)): 3.03 (1.87–4.08) h; t1/2 ([1]; single 200 mg fasted, healthy adults): 35.20 ± 8.97 h; AUCinf [1, 13]: 22850 (17) ng.hr/mL; CL/F [1, 13]: 145.8 (17) mL/min; Cmax [1, 13]: 643.2 (19) ng/mL; Vz/F [1, 13]: 433.7 (18) L; Tmax ([1]; single 200 mg fasted, healthy adults, median (range)): 4.00 (2.00–6.07) h; Food effect on plasma exposure (Cmax and AUCinf) ([1]; single 200 mg fed vs fasted): no apparent food effect; t1/2 ([1]; single 200 mg fed, healthy adults): 33.38 ± 6.25 h; AUCinf [1, 14]: 23260 (15) ng.hr/mL; CL/F [1, 14]: 143.3 (15) mL/min; Cmax [1, 14]: 630.2 (9) ng/mL; Vz/F [1, 14]: 408.1 (16) L; Tmax ([1]; single 200 mg fed, healthy adults, median (range)): 6.00 (4.00–8.00) h; Tmax ([1]; single 200 mg in a fed state): 6 h; t1/2 ([1]; single 400 mg fasted, healthy adults): 34.70 ± 8.97 h; AUCinf [1, 15]: 44980 (17) ng.hr/mL; CL/F [1, 15]: 148.3 (17) mL/min; Cmax [1, 15]: 1436.0 (10) ng/mL; Vz/F [1, 15]: 433.0 (19) L; Tmax ([1]; single 400 mg fasted, healthy adults, median (range)): 3.02 (2.00–4.00) h; t1/2 ([1]; single 540 mg fasted, healthy adults): 35.85 ± 8.10 h; AUCinf [1, 16]: 63420 (9) ng.hr/mL; CL/F [1, 16]: 142.0 (9) mL/min; Cmax [1, 16]: 1829.0 (19) ng/mL; Vz/F [1, 16]: 431.1 (19) L; Tmax ([1]; single 540 mg fasted, healthy adults, median (range)): 3.01 (2.00–6.02) h; Selectivity for BACE1 over BACE2 [2]: 6.4 fold; Selectivity for BACE1 over BACE2 [3]: 26.6 fold
